Data as given in ChEMBL document CHEMBL3352683, “Rational design of urea-based glutamate carboxypeptidase II (GCPII) inhibitors as versatile tools for specific drug targeting and delivery” (Bioorg Med Chem, 2014).

Molecular target: Glutamate carboxypeptidase 2 (Homo sapiens, UniProt Q04609)
Assay: Inhibition of human recombinant N-terminal Avi-tagged glutamate carboxypeptidase 2 extracellular domain (44 to 750 amino acids) using pteroyl-di-L-glutamate substrate by HPLC method
How it was run: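 Avi-GCPII (0.2 ng) in 25 mM Bis-Tris propane, 150 mM NaCl, 0.001% octaethylene glycol monododecyl ether, pH 7.4, preincubated with inhibitor (ten concentrations) 5 min at 37 °C. Reaction started with pteroyl-di-L-glutamate (20 µl of 4 µM stock), run 20 min at 37 °C, stopped with 2-PMPA. Substrate and product separated by isocratic HPLC, detected at 281 nm; IC50 from full curves, Ki mean ± SD, duplicate or triplicate.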

Glutamate carboxypeptidase 2, sequence (Q04609 whole entry, the tested form may be a part): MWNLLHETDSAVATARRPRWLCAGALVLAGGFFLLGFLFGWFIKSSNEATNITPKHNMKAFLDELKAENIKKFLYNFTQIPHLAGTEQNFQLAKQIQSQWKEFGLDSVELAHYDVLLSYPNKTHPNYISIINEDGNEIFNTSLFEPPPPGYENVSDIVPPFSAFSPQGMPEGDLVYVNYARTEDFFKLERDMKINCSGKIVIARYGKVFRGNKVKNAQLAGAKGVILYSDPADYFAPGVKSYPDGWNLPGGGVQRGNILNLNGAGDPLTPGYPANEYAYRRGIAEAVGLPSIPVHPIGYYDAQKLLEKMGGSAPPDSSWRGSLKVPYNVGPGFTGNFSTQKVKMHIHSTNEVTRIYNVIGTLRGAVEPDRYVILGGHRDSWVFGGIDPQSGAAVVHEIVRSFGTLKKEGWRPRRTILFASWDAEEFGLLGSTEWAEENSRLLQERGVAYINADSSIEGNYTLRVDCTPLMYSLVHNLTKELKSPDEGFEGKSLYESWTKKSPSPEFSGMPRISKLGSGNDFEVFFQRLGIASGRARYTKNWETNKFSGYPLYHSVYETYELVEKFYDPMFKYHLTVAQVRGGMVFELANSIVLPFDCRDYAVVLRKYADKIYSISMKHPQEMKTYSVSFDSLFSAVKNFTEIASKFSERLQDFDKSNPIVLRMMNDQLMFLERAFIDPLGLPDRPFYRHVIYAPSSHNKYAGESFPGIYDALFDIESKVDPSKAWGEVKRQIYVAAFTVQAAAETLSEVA

Row | Compound | Ki
1 | CC(=O)NCCOc1ccccc1NC(=O)NCCCC[C@H](NC(=O)N[C@@H](CCC(=O)O)C(=O)O)C(=O)O | 0.377 nM
2 | CC(=O)NCCCC[C@H](NC(=O)N[C@@H](CCC(=O)O)C(=O)O)C(=O)O | 0.174 nM
3 | CC(=O)NCCOc1cc(Cl)ccc1C(=O)NCCCC[C@H](NC(=O)N[C@@H](CCC(=O)O)C(=O)O)C(=O)O | 0.722 nM
4 | O=C(O)CC[C@H](NC(=O)N[C@@H](CCCCNC(=O)Cc1ccccc1OCCNC(=O)CCOCCOCCOCCOCCOCCOCCOCCOCCOCCOCCOCCOCCNC(=O)CCCC[C@H]1SC[C@H]2NC(=O)N[C@H]21)C(=O)O)C(=O)O | 28.1 nM
5 | O=C(O)CC[C@H](NC(=O)N[C@@H](CCCCNC(=O)CCOCCOCCOCCOCCOCCOCCOCCOCCOCCOCCOCCOCCNC(=O)CCCC[C@@H]1SC[C@@H]2NC(=O)N[C@@H]21)C(=O)O)C(=O)O | 10.5 nM
6 | CC(=O)N(CCCC[C@H](NC(=O)N[C@@H](CCC(=O)O)C(=O)O)C(=O)O)Cc1ccccc1 | 0.312 nM
7 | O=C(O)CC[C@H](NC(=O)N[C@@H](CCCCN(Cc1ccccc1)C(=O)CCOCCOCCOCCOCCOCCOCCOCCOCCOCCOCCOCCOCCNC(=O)CCCC[C@@H]1SC[C@@H]2NC(=O)N[C@@H]21)C(=O)O)C(=O)O | 3.42 nM
8 | CC(=O)NCCOc1cc(F)ccc1C(=O)NCCCC[C@H](NC(=O)N[C@@H](CCC(=O)O)C(=O)O)C(=O)O | 1.01 nM
9 | CC(=O)NCCOc1cc(Br)ccc1NC(=O)NCCCC[C@H](NC(=O)N[C@@H](CCC(=O)O)C(=O)O)C(=O)O | 0.221 nM
10 | CC(=O)NCCOc1cc(I)ccc1C(=O)NCCCC[C@H](NC(=O)N[C@@H](CCC(=O)O)C(=O)O)C(=O)O | 0.6 nM
11 | O=C(O)CC[C@H](NC(=O)N[C@@H](CCCCNC(=O)c1ccccc1OCCNC(=O)CCOCCOCCOCCOCCOCCOCCOCCOCCOCCOCCOCCOCCNC(=O)CCCC[C@@H]1SC[C@@H]2NC(=O)N[C@@H]21)C(=O)O)C(=O)O | 11 nM
12 | O=C(O)CC[C@H](NC(=O)N[C@@H](CCCCNC(=O)CCOCCOCCOCCOCCOCCOCCOCCOCCNC(=O)CCCC[C@@H]1SC[C@@H]2NC(=O)N[C@@H]21)C(=O)O)C(=O)O | 6.39 nM
13 | O=C(O)CC[C@H](NC(=O)N[C@@H](CCCCNC(=O)Nc1ccccc1OCCNC(=O)CCOCCOCCOCCOCCOCCOCCOCCOCCOCCOCCOCCOCCNC(=O)CCCC[C@@H]1SC[C@@H]2NC(=O)N[C@@H]21)C(=O)O)C(=O)O | 7.6 nM
14 | CC(=O)NCCOc1ccccc1CC(=O)NCCCC[C@H](NC(=O)N[C@@H](CCC(=O)O)C(=O)O)C(=O)O | 1.58 nM
15 | CC(=O)NCCOc1ccccc1C(=O)NCCCC[C@H](NC(=O)N[C@@H](CCC(=O)O)C(=O)O)C(=O)O | 0.601 nM
16 | O=C(O)CC[C@H](NC(=O)N[C@@H](CCCCNC(=O)Nc1ccc(Br)cc1OCCNC(=O)CCOCCOCCOCCOCCOCCOCCOCCOCCOCCOCCOCCOCCNC(=O)CCCC[C@@H]1SC[C@@H]2NC(=O)N[C@@H]21)C(=O)O)C(=O)O | 3.88 nM
17 | CC(=O)N(CCCC[C@H](NC(=O)N[C@@H](CCC(=O)O)C(=O)O)C(=O)O)Cc1ccc(Br)cc1 | 0.0449 nM
18 | CC(=O)NCCOc1cc(Br)ccc1C(=O)NCCCC[C@H](NC(=O)N[C@@H](CCC(=O)O)C(=O)O)C(=O)O | 0.268 nM
19 | NCCCC[C@H](NC(=O)N[C@@H](CCC(=O)O)C(=O)O)C(=O)O | 44.3 nM
